pIC50: −log10 of the molar value. Converted amounts (≈) assume the structure as drawn.
Experiments:
Staphylococcus aureus = assay: Antibacterial activity against Staphylococcus aureus TISTR 1466 by 2-fold serial dilution method; format: functional
Bacillus cereus = assay: Antibacterial activity against Bacillus cereus TISTR 688 by 2-fold serial dilution method; format: functional
Bacillus subtilis = assay: Antibacterial activity against Bacillus subtilis TISTR 008 by 2-fold serial dilution method; format: functional
Escherichia coli = assay: Antibacterial activity against Escherichia coli TISTR 780 by 2-fold serial dilution method; format: functional
Pseudomonas aeruginosa = assay: Antibacterial activity against Pseudomonas aeruginosa TISTR 884 by 2-fold serial dilution method; format: functional
Salmonella typhimurium = assay: Antibacterial activity against Salmonella typhimurium TISTR 292 by 2-fold serial dilution method; format: functional, Salmonella enterica subsp. enterica serovar Typhimurium
Saccharomyces cerevisiae = assay: Inhibition of Saccharomyces cerevisiae alpha-glucosidase using p-nitrophenyl alpha-D-glucoside as substrate at 100 uM preincubated for 0.5 hrs followed by substrate addition measured after 1 hr by colorimetric method relative to control
Method in brief: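 Test compound at 100 μM; enzyme (0.4 U/mL) preincubated with compound 0.5 h at 37 °C in 50 mM K2HPO4−KH2PO4 buffer, 10% DMSO final; reaction started with p-nitrophenyl α-D-glucoside (3 mM), 1 h at 37 °C; stopped with 0.1 M Na2CO3; absorbance read at 405 nm; percent inhibition.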

[1] = Inhibition of Saccharomyces cerevisiae alpha-glucosidase using p-nitrophenyl alpha-D-glucoside as substrate preincubated for 0.5 hrs followed by substrate addition measured after 1 hr by colorimetric method
Method in brief: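 Enzyme (0.4 U/mL) and compound preincubated 0.5 h at 37 °C in 50 mM K2HPO4−KH2PO4 buffer, final DMSO 10%; p-nitrophenyl α-D-glucoside (3 mM) added, further 1 h at 37 °C; terminated with 0.1 M Na2CO3, A405 read immediately as relative hydrolysis rate; IC50 determined; acarbose positive control.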

## COc1cc2oc3cc4c(c(O)c3c(=O)c2c(CC=C(C)C)c1O)C=CC(C)(C)O4
Staphylococcus aureus
  MIC: > 128 µg/mL
Bacillus cereus
  MIC: 128 µg/mL (≈ 313 µM)
Bacillus subtilis
  MIC: 128 µg/mL (≈ 313 µM)
Escherichia coli
  MIC: > 128 µg/mL
Pseudomonas aeruginosa
  MIC: 128 µg/mL (≈ 313 µM)
Salmonella typhimurium; Salmonella enterica
  MIC: 128 µg/mL (≈ 313 µM)

## COc1cc2oc3cc(OC)c(CC=C(C)C)c(O)c3c(=O)c2c(CC=C(C)C)c1O
Staphylococcus aureus
  MIC: > 128 µg/mL
Bacillus cereus
  MIC: 128 µg/mL (≈ 302 µM)
Bacillus subtilis
  MIC: 128 µg/mL (≈ 302 µM)
Escherichia coli
  MIC: > 128 µg/mL
Pseudomonas aeruginosa
  MIC: 128 µg/mL (≈ 302 µM)
Salmonella typhimurium; Salmonella enterica
  MIC: 128 µg/mL (≈ 302 µM)
Saccharomyces cerevisiae
  inhibition: 56.4%

## CC(C)=CCC/C(C)=C/CC1(C/C=C(\C)CCC=C(C)C)C(=O)C(O)=Cc2oc3cc(O)cc(O)c3c(=O)c21 (stereo not drawn)
Staphylococcus aureus
  MIC: > 128 µg/mL
Bacillus cereus
  MIC: 8 µg/mL (≈ 15 µM)
Bacillus subtilis
  MIC: 8 µg/mL (≈ 15 µM)
[1]
  pIC50: 4.44
Escherichia coli
  MIC: > 128 µg/mL
Pseudomonas aeruginosa
  MIC: 128 µg/mL (≈ 240 µM)
Salmonella typhimurium; Salmonella enterica
  MIC: 64 µg/mL (≈ 120 µM)
Saccharomyces cerevisiae
  inhibition: 62.9%

## COc1c(O)c(CC=C(C)C)c2oc3cc(O)c(CC=C(C)C)c(O)c3c(=O)c2c1CC=C(C)C
Staphylococcus aureus
  MIC: > 128 µg/mL
Bacillus cereus
  MIC: 32 µg/mL (≈ 66.9 µM)
Bacillus subtilis
  MIC: 32 µg/mL (≈ 66.9 µM)
Escherichia coli
  MIC: > 128 µg/mL
Pseudomonas aeruginosa
  MIC: 128 µg/mL (≈ 267 µM)
Salmonella typhimurium; Salmonella enterica
  MIC: 128 µg/mL (≈ 267 µM)

## COc1cc2oc3cc(OC)c(OC)c(CC=C(C)C)c3c(=O)c2c(O)c1CC=C(C)C
Staphylococcus aureus
  MIC: 128 µg/mL (≈ 292 µM)
Bacillus cereus
  MIC: > 128 µg/mL
Bacillus subtilis
  MIC: 128 µg/mL (≈ 292 µM)
Escherichia coli
  MIC: 64 µg/mL (≈ 146 µM)
Pseudomonas aeruginosa
  MIC: 128 µg/mL (≈ 292 µM)
Salmonella typhimurium; Salmonella enterica
  MIC: 128 µg/mL (≈ 292 µM)
Saccharomyces cerevisiae
  inhibition: 53.8%

## CC(C)=CCC/C(C)=C\CC1(C/C=C(\C)CCC=C(C)C)C(=O)C(O)=Cc2oc3cc(O)cc(O)c3c(=O)c21 (stereo not drawn)
Staphylococcus aureus
  MIC: 64 µg/mL (≈ 120 µM)
Bacillus cereus
  MIC: 8 µg/mL (≈ 15 µM)
Bacillus subtilis
  MIC: 8 µg/mL (≈ 15 µM)
[1]
  pIC50: 4.26
Escherichia coli
  MIC: 64 µg/mL (≈ 120 µM)
Pseudomonas aeruginosa
  MIC: 128 µg/mL (≈ 240 µM)
Salmonella typhimurium; Salmonella enterica
  MIC: 64 µg/mL (≈ 120 µM)
Saccharomyces cerevisiae
  inhibition: 75.8%

## COc1cc2oc3cc(O)c4c(c3c(=O)c2c(O)c1CC=C(C)C)CCC(C)(C)O4
Staphylococcus aureus
  MIC: 128 µg/mL (≈ 312 µM)
Bacillus cereus
  MIC: 128 µg/mL (≈ 312 µM)
Escherichia coli
  MIC: > 128 µg/mL
Pseudomonas aeruginosa
  MIC: > 128 µg/mL
Salmonella typhimurium; Salmonella enterica
  MIC: 128 µg/mL (≈ 312 µM)

## CC(C)=CCCC1(C)C=Cc2c(c(O)cc3oc4cc5c(c(O)c4c(=O)c23)C=CC(C)(C)O5)O1 (stereo not drawn)
Staphylococcus aureus
  MIC: > 128 µg/mL
Bacillus cereus
  MIC: 64 µg/mL (≈ 139 µM)
Bacillus subtilis
  MIC: 128 µg/mL (≈ 278 µM)
Escherichia coli
  MIC: > 128 µg/mL
Pseudomonas aeruginosa
  MIC: 128 µg/mL (≈ 278 µM)
Salmonella typhimurium; Salmonella enterica
  MIC: 64 µg/mL (≈ 139 µM)

## CC(C)=CCC/C(C)=C/CC1(CC=C(C)C)C(=O)C(O)=Cc2oc3cc(O)cc(O)c3c(=O)c21 (stereo not drawn) [GARCINIANONE A]
Staphylococcus aureus
  MIC: 64 µg/mL (≈ 138 µM)
Bacillus cereus
  MIC: 4 µg/mL (≈ 8.61 µM)
Bacillus subtilis
  MIC: 2 µg/mL (≈ 4.31 µM)
[1]
  pIC50: 4.47
Escherichia coli
  MIC: 64 µg/mL (≈ 138 µM)
Pseudomonas aeruginosa
  MIC: 128 µg/mL (≈ 276 µM)
Salmonella typhimurium; Salmonella enterica
  MIC: 64 µg/mL (≈ 138 µM)
Saccharomyces cerevisiae
  inhibition: 66.7%

## COc1cc2c(=O)c3c(O)c(C/C=C(\C)CCC=C(C)C)c(O)cc3oc2cc1O [COWAXANTHONE]
Staphylococcus aureus
  MIC: > 128 µg/mL
Bacillus cereus
  MIC: 64 µg/mL (≈ 156 µM)
Bacillus subtilis
  MIC: 64 µg/mL (≈ 156 µM)
Escherichia coli
  MIC: > 128 µg/mL
Pseudomonas aeruginosa
  MIC: 128 µg/mL (≈ 312 µM)
Salmonella typhimurium; Salmonella enterica
  MIC: 128 µg/mL (≈ 312 µM)

## COc1c(O)cc2oc3cc(O)c(CC=C(C)C)c(O)c3c(=O)c2c1CC=C(C)C [MANGOSTIN]
Staphylococcus aureus
  MIC: 64 µg/mL (≈ 156 µM)
Bacillus cereus
  MIC: 8 µg/mL (≈ 19.5 µM)
Bacillus subtilis
  MIC: 8 µg/mL (≈ 19.5 µM)
[1]
  pIC50: 5.11
Escherichia coli
  MIC: 64 µg/mL (≈ 156 µM)
Pseudomonas aeruginosa
  MIC: 128 µg/mL (≈ 312 µM)
Salmonella typhimurium; Salmonella enterica
  MIC: 64 µg/mL (≈ 156 µM)
Saccharomyces cerevisiae
  inhibition: 72%

## GENTAMICIN
Escherichia coli
  MIC: 0.25 µg/mL
Pseudomonas aeruginosa
  MIC: 2 µg/mL
Salmonella typhimurium; Salmonella enterica subsp. enterica serovar Typhimurium
  MIC: 0.125 µg/mL

## CN[C@H](CC(C)C)C(=O)N[C@H]1C(=O)N[C@@H](CC(N)=O)C(=O)N[C@H]2C(=O)N[C@H]3C(=O)N[C@H](C(=O)N[C@H](C(=O)O)c4cc(O)cc(O)c4-c4cc3ccc4O)[C@H](O)c3ccc(c(Cl)c3)Oc3cc2cc(c3O[C@@H]2O[C@H](CO)[C@@H](O)[C@H](O)[C@H]2O[C@H]2C[C@](C)(N)[C@H](O)[C@H](C)O2)Oc2ccc(cc2Cl)[C@H]1O [VANCOMYCIN]
Staphylococcus aureus
  MIC: 0.25 µg/mL (≈ 0.173 µM)
Bacillus cereus
  MIC: 0.25 µg/mL (≈ 0.173 µM)
Bacillus subtilis
  MIC: 0.25 µg/mL (≈ 0.173 µM)

## CC(C)=CCC/C(C)=C\CC1(CC=C(C)C)C(=O)C(O)=Cc2oc3cc(O)cc(O)c3c(=O)c21 (stereo not drawn) [GARCINIANONE B]
Staphylococcus aureus
  MIC: 64 µg/mL (≈ 138 µM)
Bacillus cereus
  MIC: 2 µg/mL (≈ 4.31 µM)
Bacillus subtilis
  MIC: 2 µg/mL (≈ 4.31 µM)
[1]
  pIC50: 4.93
Escherichia coli
  MIC: 64 µg/mL (≈ 138 µM)
Pseudomonas aeruginosa
  MIC: 128 µg/mL (≈ 276 µM)
Salmonella typhimurium; Salmonella enterica
  MIC: 64 µg/mL (≈ 138 µM)
Saccharomyces cerevisiae
  inhibition: 69.1%

## COc1cc2oc3cc4c(c(O)c3c(=O)c2c(CC=C(C)C)c1OC)C=CC(C)(C)O4
Staphylococcus aureus
  MIC: > 128 µg/mL
Bacillus cereus
  MIC: 128 µg/mL (≈ 303 µM)
Bacillus subtilis
  MIC: 128 µg/mL (≈ 303 µM)
[1]
  pIC50: 4.58
Escherichia coli
  MIC: > 128 µg/mL
Pseudomonas aeruginosa
  MIC: 128 µg/mL (≈ 303 µM)
Salmonella typhimurium; Salmonella enterica
  MIC: 64 µg/mL (≈ 151 µM)
Saccharomyces cerevisiae
  inhibition: 62.2%

## COc1cc2oc3cc(O)c(OC)c(CC=C(C)C)c3c(=O)c2c(O)c1CC=C(C)C
Staphylococcus aureus
  MIC: > 128 µg/mL
Bacillus cereus
  MIC: 16 µg/mL (≈ 37.7 µM)
Bacillus subtilis
  MIC: 4 µg/mL (≈ 9.42 µM)
[1]
  pIC50: 5.06
Escherichia coli
  MIC: > 128 µg/mL
Pseudomonas aeruginosa
  MIC: 128 µg/mL (≈ 302 µM)
Salmonella typhimurium; Salmonella enterica
  MIC: 128 µg/mL (≈ 302 µM)
Saccharomyces cerevisiae
  inhibition: 73.1%

## C[C@H]1O[C@H](O[C@H]2[C@H](O)[C@@H](O)[C@@H](O[C@H]3[C@H](O)[C@@H](O)C(O)O[C@@H]3CO)O[C@@H]2CO)[C@H](O)[C@@H](O)[C@@H]1N[C@H]1C=C(CO)[C@@H](O)[C@H](O)[C@H]1O (stereo partly drawn) [ACARBOSE]
[1]
  pIC50: 5.10

## COc1c(O)cc2oc3cc4c(c(O)c3c(=O)c2c1C/C=C(\C)CCC=C(C)C)C=CC(C)(C)O4
Staphylococcus aureus
  MIC: 128 µg/mL (≈ 269 µM)
Bacillus cereus
  MIC: 64 µg/mL (≈ 134 µM)
Bacillus subtilis
  MIC: 64 µg/mL (≈ 134 µM)
[1]
  pIC50: 4.73
Escherichia coli
  MIC: 64 µg/mL (≈ 134 µM)
Pseudomonas aeruginosa
  MIC: 128 µg/mL (≈ 269 µM)
Salmonella typhimurium; Salmonella enterica
  MIC: 128 µg/mL (≈ 269 µM)
Saccharomyces cerevisiae
  inhibition: 71.7%

## COc1c(O)cc2oc3cc(O)cc(O)c3c(=O)c2c1C/C=C(\C)CCC=C(C)C [RUBRAXANTHONE]
Staphylococcus aureus
  MIC: > 128 µg/mL
Bacillus cereus
  MIC: 4 µg/mL (≈ 9.75 µM)
Bacillus subtilis
  MIC: 2 µg/mL (≈ 4.87 µM)
[1]
  pIC50: 4.63
Escherichia coli
  MIC: 64 µg/mL (≈ 156 µM)
Pseudomonas aeruginosa
  MIC: 64 µg/mL (≈ 156 µM)
Salmonella typhimurium; Salmonella enterica
  MIC: 64 µg/mL (≈ 156 µM)
Saccharomyces cerevisiae
  inhibition: 71.2%

## COc1cc2oc3cc(O)c4c(c3c(=O)c2c(O)c1CC=C(C)C)C=CC(C)(C)O4
Staphylococcus aureus
  MIC: 128 µg/mL (≈ 313 µM)
Bacillus cereus
  MIC: 128 µg/mL (≈ 313 µM)
Bacillus subtilis
  MIC: 128 µg/mL (≈ 313 µM)
Escherichia coli
  MIC: > 128 µg/mL
Pseudomonas aeruginosa
  MIC: 128 µg/mL (≈ 313 µM)
Salmonella typhimurium; Salmonella enterica
  MIC: 128 µg/mL (≈ 313 µM)
Saccharomyces cerevisiae
  inhibition: 50.8%

## COc1c(O)cc2oc3cc4c(c(O)c3c(=O)c2c1CC=C(C)C)C=CC(C)(C)O4 [MANGOSTANIN]
Staphylococcus aureus
  MIC: 64 µg/mL (≈ 157 µM)
Bacillus cereus
  MIC: 4 µg/mL (≈ 9.79 µM)
Bacillus subtilis
  MIC: 8 µg/mL (≈ 19.6 µM)
[1]
  pIC50: 4.46
Escherichia coli
  MIC: > 128 µg/mL
Pseudomonas aeruginosa
  MIC: 128 µg/mL (≈ 313 µM)
Salmonella typhimurium; Salmonella enterica
  MIC: 128 µg/mL (≈ 313 µM)
Saccharomyces cerevisiae
  inhibition: 70.1%

## COc1cc2c(=O)c3c(O)c4c(cc3oc2cc1O)OC(C)(CCC=C(C)C)C=C4 (stereo not drawn)
Staphylococcus aureus
  MIC: > 128 µg/mL
Bacillus cereus
  MIC: 32 µg/mL (≈ 78.3 µM)
Bacillus subtilis
  MIC: 64 µg/mL (≈ 157 µM)
Escherichia coli
  MIC: > 128 µg/mL
Pseudomonas aeruginosa
  MIC: 128 µg/mL (≈ 313 µM)
Salmonella typhimurium; Salmonella enterica
  MIC: 128 µg/mL (≈ 313 µM)
